Experimental data published in ChEMBL document CHEMBL1165943, “Design and synthesis of new anticancer pyrimidines with multiple-kinase inhibitory effect” (Bioorg Med Chem, 2010).

Columns and labels:
Malme-3M [1] = assay: Cytotoxicity against human MALME-3M cells assessed as cell growth at 100 nM after 48 hrs by sulforhodamine B assay; assay type: functional; conditions: read-out: Activity
Malme-3M [2] = assay: Cytotoxicity against human MALME-3M cells assessed as cell growth at 1 uM after 48 hrs by sulforhodamine B assay; assay type: functional; conditions: read-out: Activity
SF-539 = assay: Cytotoxicity against human SF539 cells assessed as cell growth at 100 nM after 48 hrs by sulforhodamine B assay; assay type: functional; conditions: SF-539, 48 h, read-out: Activity
ACHN [3] = assay: Growth inhibition of human ACHN cells after 48 hrs by sulforhodamine B assay; assay type: functional, cell-based
Outline: (§1)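 Five-dose SRB assay. Cells in RPMI 1640 with 5% FBS and 2 mM L-glutamine were seeded at 5,000–40,000 cells/well, with a TCA-fixed time-zero plate (Tz) taken at 24 h. Compound stocks were in DMSO, serially diluted 10-fold or ½-log to five concentrations, and incubated 48 h at 37 °C. Plates were stained with SRB and read at 515 nm. IC₅₀ was taken where [(Ti−Tz)/(C−Tz)]×100 = 50.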

NCI/ADR-RES = assay: Cytotoxicity against human NCI/ADR-RES cells assessed as cell growth at 0.001 uM after 48 hrs by sulforhodamine B assay; assay type: functional; conditions: read-out: Activity
SF-268 = assay: Cytotoxicity against human SF268 cells assessed as cell growth at 100 nM after 48 hrs by sulforhodamine B assay; assay type: functional; conditions: SF-268, 48 h, read-out: Activity
SK-MEL-2 [4] = assay: Cytotoxicity against human SK-MEL-2 cells assessed as cell growth at 1 uM after 48 hrs by sulforhodamine B assay; assay type: functional; conditions: SK-MEL-2, 48 h, read-out: Activity
SF-295 [5] = assay: Cytotoxicity against human SF295 cells assessed as cell growth at 0.001 uM after 48 hrs by sulforhodamine B assay; assay type: functional; conditions: SF-295, 48 h, read-out: Activity
MDA-MB-468 [6] = assay: Cytotoxicity against human MDA-MB-468 cells assessed as cell growth at 1 uM after 48 hrs by sulforhodamine B assay; assay type: functional; conditions: MDA-MB-468, 48 h, read-out: Activity
HT-29 [7] = assay: Growth inhibition of human HT-29 cells after 48 hrs by sulforhodamine B assay; assay type: functional, cell-based; conditions: HT-29, 48 h; for CC50: read-out: LC50 (the source's name)
Outline: (§2)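 Cells grown in RPMI 1640 with 5% FBS and 2 mM L-glutamine, seeded at 5,000–40,000 cells/well according to doubling time. After 24 h, time-zero plates are TCA-fixed. Five concentrations (10-fold or ½log dilutions, DMSO stocks) are applied for 48 h at 37 °C, 5% CO₂. Cells are TCA-fixed, SRB-stained and read at 515 nm. IC₅₀ is taken from [(Ti−Tz)/(C−Tz)]×100 = 50.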

SF-295 [8] = assay: Cytotoxicity against human SF295 cells assessed as cell growth at 10 uM after 48 hrs by sulforhodamine B assay; assay type: functional; conditions: SF-295, 48 h, read-out: Activity
UO-31 = assay: Cytotoxicity against human UO31 cells assessed as cell growth at 100 nM after 48 hrs by sulforhodamine B assay; assay type: functional; conditions: UO-31, 48 h, read-out: Activity
IGROV-1 = assay: Cytotoxicity against human IGROV1 cells assessed as cell growth at 10 uM after 48 hrs by sulforhodamine B assay; assay type: functional; conditions: IGROV-1, 48 h, read-out: Activity
LOX IMVI = assay: Cytotoxicity against human LOXIMVI cells assessed as cell growth at 0.01 uM after 48 hrs by sulforhodamine B assay; assay type: functional; conditions: read-out: Activity
A498 = assay: Growth inhibition of human A498 cells after 48 hrs by sulforhodamine B assay; assay type: functional, cell-based; conditions: A498, 48 h; for CC50: read-out: LC50 (the source's name); outline: as §1
SW-620 [9] = assay: Growth inhibition of human SW620 cells after 48 hrs by sulforhodamine B assay; assay type: functional, cell-based; conditions: SW-620, 48 h; for CC50: read-out: LC50 (the source's name); outline: as §2
BT-549 = assay: Cytotoxicity against human BT549 cells assessed as cell growth at 10 uM after 48 hrs by sulforhodamine B assay; assay type: functional; conditions: BT-549, 48 h, read-out: Activity
Outline: (§3)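 Cells grown in RPMI 1640 with 5% FBS and 2 mM L-glutamine, seeded at 5,000–40,000 cells/well by doubling time. Time-zero plates TCA-fixed after 24 h. Five concentrations (10-fold or half-log dilutions from DMSO stock) added; 48 h at 37 °C, 5% CO2. Cold TCA fixation (final 10%, 60 min, 4 °C), 0.4% SRB stain, dye solubilized in 10 mM trizma base, A515.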

SK-MEL-2 [10] = assay: Cytotoxicity against human SK-MEL-2 cells assessed as cell growth at 0.001 uM after 48 hrs by sulforhodamine B assay; assay type: functional; conditions: SK-MEL-2, 48 h, read-out: Activity
OVCAR-8 = assay: Cytotoxicity against human OVCAR8 cells assessed as cell growth at 10 uM after 48 hrs by sulforhodamine B assay; assay type: functional; conditions: OVCAR-8, 48 h, read-out: Activity
SK-OV-3 = assay: Cytotoxicity against human SKOV3 cells assessed as cell growth at 0.01 uM after 48 hrs by sulforhodamine B assay; assay type: functional; conditions: SK-OV-3, 48 h, read-out: Activity
Malme-3M [11] = assay: Cytotoxicity against human MALME-3M cells assessed as cell growth at 10 uM after 48 hrs by sulforhodamine B assay; assay type: functional; conditions: read-out: Activity
SW-620 [12] = assay: Cytotoxicity against human SW620 cells assessed as cell growth at 10 uM after 48 hrs by sulforhodamine B assay; assay type: functional; conditions: SW-620, 48 h, read-out: Activity
ACHN [13] = assay: Cytotoxicity against human ACHN cells assessed as cell growth at 0.001 uM after 48 hrs by sulforhodamine B assay; assay type: functional; conditions: read-out: Activity; outline: as §3
M14 = assay: Cytotoxicity against human M14 cells assessed as cell growth at 10 uM after 48 hrs by sulforhodamine B assay; assay type: functional; conditions: M14, 48 h, read-out: Activity
NCI-H522 = assay: Cytotoxicity against human NCI-H522 cells assessed as cell growth at 100 nM after 48 hrs by sulforhodamine B assay; assay type: functional; conditions: NCI-H522, 48 h, read-out: Activity
UACC-257 = assay: Growth inhibition of human UACC257 cells after 48 hrs by sulforhodamine B assay; assay type: functional, cell-based; conditions: UACC-257, 48 h; for CC50: read-out: LC50 (the source's name); outline: as §2
HT-29 [14] = assay: Cytotoxicity against human HT-29 cells assessed as cell growth at 100 nM after 48 hrs by sulforhodamine B assay; assay type: functional; conditions: HT-29, 48 h, read-out: Activity
SF-295 [15] = assay: Growth inhibition of human SF295 cells after 48 hrs by sulforhodamine B assay; assay type: functional, cell-based; conditions: SF-295, 48 h; for CC50: read-out: LC50 (the source's name); outline: as §2
MDA-MB-468 [16] = assay: Cytotoxicity against human MDA-MB-468 cells assessed as cell growth at 10 uM after 48 hrs by sulforhodamine B assay; assay type: functional; conditions: MDA-MB-468, 48 h, read-out: Activity
K562 = assay: Cytotoxicity against human K562 cells assessed as cell growth at 0.01 uM after 48 hrs by sulforhodamine B assay; assay type: functional; conditions: K562, 48 h, read-out: Activity

Molecule `CC(=O)Nc1cccc(-c2ccc(-c3ccnc(NC(=O)Nc4cc(C(F)(F)F)cc(C(F)(F)F)c4)n3)cn2)c1.Cl` has a growth at 0.1 µM (Malme-3M [1]) of 93%, a growth at 1 µM (Malme-3M [2]) of -50% and a growth at 0.1 µM (SF-539) of 86%. For the same molecule, the GI50 (ACHN [3]) was 3.83 µM, the IC50 (ACHN [3]) was 3.83 µM and the LC50 (50% lethal concentration) (ACHN [3]) was 47.1 µM. For the same molecule, the TGI (ACHN [3]) was 15.5 µM, the growth at 0.001 µM (NCI/ADR-RES) was 95% and the growth at 0.1 µM (SF-268) was 93%. For the same molecule, the growth at 1 µM (SK-MEL-2 [4]) was 35%, the growth at 0.001 µM (SF-295 [5]) was 98% and the growth at 1 µM (MDA-MB-468 [6]) was -79%. The GI50 (HT-29 [7]) was 3 µM, the IC50 (HT-29 [7]) was 3 µM and the TGI (HT-29 [7]) was 8.74 µM. For the same molecule, the CC50 (HT-29 [7]) was 57.6 µM, the growth at 10 µM (SF-295 [8]) was -33% and the growth at 0.1 µM (UO-31) was 70%. The growth at 10 µM (IGROV-1) was -21%, the growth at 0.01 µM (LOX IMVI) was 86% and the GI50 (A498) was 6.13 µM. The IC50 (A498) was 6.13 µM, the TGI (A498) was 22.2 µM and the CC50 (A498) was 59.2 µM. The GI50 (SW-620 [9]) was 2.3 µM, the IC50 (SW-620 [9]) was 2.3 µM and the TGI (SW-620 [9]) was 5.59 µM. It also gave a CC50 (SW-620 [9]) greater than 100 µM, a growth at 10 µM (BT-549) of -97% and a growth at 0.001 µM (SK-MEL-2 [10]) of 95%. It also gave a growth at 10 µM (OVCAR-8) of -84%, a growth at 0.01 µM (SK-OV-3) of 98% and a growth at 10 µM (Malme-3M [11]) of -49%. For the same molecule, the growth at 10 µM (SW-620 [12]) was 41%, the growth at 0.001 µM (ACHN [13]) was 101% and the growth at 10 µM (M14) was 100%. It also gave a growth at 0.1 µM (NCI-H522) of 72%, a GI50 (UACC-257) of 1.69 µM and an IC50 (UACC-257) of 1.69 µM. It also gave a TGI (UACC-257) of 4.32 µM, a CC50 (UACC-257) of 13.2 µM and a growth at 0.1 µM (HT-29 [14]) of 101%. It also gave a GI50 (SF-295 [15]) of 1.27 µM, an IC50 (SF-295 [15]) of 1.27 µM and a TGI (SF-295 [15]) of 6.19 µM. For the same molecule, the CC50 (SF-295 [15]) was greater than 100 µM, the growth at 10 µM (MDA-MB-468 [16]) was 100% and the growth at 0.01 µM (K562) was 32%.
With `CC(=O)c1ccccc1-c1ccc(-c2ccnc(NC(=O)Nc3cc(N4CCOCC4)cc(C(F)(F)F)c3)n2)cn1` the growth at 0.1 µM (Malme-3M [1]) was 78%, the growth at 1 µM (Malme-3M [2]) was 24% and the growth at 0.1 µM (SF-539) was 88%. The GI50 (ACHN [3]) was greater than 100 µM, the IC50 (ACHN [3]) was 6.89 µM and the LC50 (50% lethal concentration) (ACHN [3]) was greater than 100 µM. For the same molecule, the TGI (ACHN [3]) was greater than 100 µM, the growth at 0.001 µM (NCI/ADR-RES) was 100% and the growth at 0.1 µM (SF-268) was 90%. The growth at 1 µM (SK-MEL-2 [4]) was 65%, the growth at 0.001 µM (SF-295 [5]) was 93% and the growth at 1 µM (MDA-MB-468 [6]) was 109%. It also gave a GI50 (HT-29 [7]) greater than 100 µM, an IC50 (HT-29 [7]) greater than 100 µM and a TGI (HT-29 [7]) greater than 100 µM. It also gave a CC50 (HT-29 [7]) greater than 100 µM, a growth at 10 µM (SF-295 [8]) of 48% and a growth at 0.1 µM (UO-31) of 80%. The growth at 10 µM (IGROV-1) was 41%, the growth at 0.01 µM (LOX IMVI) was 106% and the GI50 (A498) was 13 µM. It also gave an IC50 (A498) greater than 100 µM, a TGI (A498) greater than 100 µM and a CC50 (A498) greater than 100 µM. The GI50 (SW-620 [9]) was greater than 100 µM, the IC50 (SW-620 [9]) was greater than 100 µM and the TGI (SW-620 [9]) was greater than 100 µM. For the same molecule, the CC50 (SW-620 [9]) was greater than 100 µM, the growth at 10 µM (BT-549) was 46% and the growth at 0.001 µM (SK-MEL-2 [10]) was 102%. It also gave a growth at 10 µM (OVCAR-8) of 53%, a growth at 0.01 µM (SK-OV-3) of 113% and a growth at 10 µM (Malme-3M [11]) of 61%. For the same molecule, the growth at 10 µM (SW-620 [12]) was 102%, the growth at 0.001 µM (ACHN [13]) was 97% and the growth at 10 µM (M14) was 86%. For the same molecule, the growth at 0.1 µM (NCI-H522) was 101%, the GI50 (UACC-257) was 15.9 µM and the IC50 (UACC-257) was greater than 100 µM. The TGI (UACC-257) was greater than 100 µM, the CC50 (UACC-257) was greater than 100 µM and the growth at 0.1 µM (HT-29 [14]) was 98%. It also gave a GI50 (SF-295 [15]) of 40.2 µM, an IC50 (SF-295 [15]) of 9.04 µM and a TGI (SF-295 [15]) greater than 100 µM. It also gave a CC50 (SF-295 [15]) greater than 100 µM, a growth at 10 µM (MDA-MB-468 [16]) of 65% and a growth at 0.01 µM (K562) of 75%.
